The source made the active and inactive calls. No cut-off for these calls is given here.
What was measured:
L6 [1] = experiment: Induction of glucose uptake in rat L6 cells harboring GLUT4-myc assessed as glucose uptake at 10 uM relative to control; format: functional
In short: (§1)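 L6-GLUT4myc rat skeletal muscle cells were exposed once to test compound at 10 µM. Glucose uptake was read and reported as fold increase and as percent stimulation over untreated control.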

L6 [2] = experiment: Induction of glucose uptake in rat L6 cells harboring GLUT4-myc assessed as fold change in glucose uptake at 10 uM; format: functional; in short: as §1
[3] = biological target: T1, Solute carrier family 2, facilitated glucose transporter member 4 (Rattus norvegicus) (UniProt P19357); experiment: Induction of GLUT4 translocation in rat L6 cells harboring GLUT4-myc assessed as increase in surface level GLUT4myc at 10 uM after 16 hrs; format: cell-based
T1 sequence (whole entry): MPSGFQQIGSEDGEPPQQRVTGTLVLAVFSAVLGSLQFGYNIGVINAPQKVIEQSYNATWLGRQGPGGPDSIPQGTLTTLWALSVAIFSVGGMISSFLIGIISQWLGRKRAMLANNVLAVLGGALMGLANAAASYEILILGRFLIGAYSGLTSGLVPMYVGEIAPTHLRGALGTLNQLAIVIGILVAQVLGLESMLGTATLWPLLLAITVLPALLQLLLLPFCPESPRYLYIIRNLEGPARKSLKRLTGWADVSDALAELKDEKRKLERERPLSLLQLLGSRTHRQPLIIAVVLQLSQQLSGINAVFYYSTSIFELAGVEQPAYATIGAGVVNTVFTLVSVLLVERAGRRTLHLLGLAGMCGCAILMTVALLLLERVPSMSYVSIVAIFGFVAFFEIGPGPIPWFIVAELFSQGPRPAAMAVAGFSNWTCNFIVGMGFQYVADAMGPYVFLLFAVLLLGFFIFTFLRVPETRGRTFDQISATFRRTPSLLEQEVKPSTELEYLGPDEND

L6 [4] = experiment: Induction of glucose uptake in rat L6 cells harboring GLUT4-myc assessed as glucose uptake at 500 uM relative to control; format: functional
In short: (§2)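 L6-GLUT4myc skeletal muscle cells were exposed to the reference agent at 500 µM. Glucose uptake was measured as fold increase and as percent stimulation relative to untreated control.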

[5] = biological target: T1, Solute carrier family 2, facilitated glucose transporter member 4 (Rattus norvegicus); experiment: Induction of GLUT4 translocation in rat L6 cells harboring GLUT4-myc assessed as fold change in increase of surface level GLUT4myc at 500 uM after 16 hrs; format: cell-based
In short: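 L6-GLUT4myc myotubes were exposed for 16 h, and cell-surface GLUT4myc level was then measured. Experiments were done in triplicate and expressed as mean ± SE, with p relative to the unstimulated control.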

L6 [6] = experiment: Induction of glucose uptake in rat L6 cells harboring GLUT4-myc assessed as fold change in glucose uptake at 500 uM; format: functional; in short: as §2

CCOC(=O)C(C)Oc1ccc(-c2nc3c(cnn3-c3ccc(F)cc3F)c(=O)[nH]2)cc1 (configuration not stated)
Activity (L6 [1]): -14.7%

CCOC(=O)CCCOc1ccc(-c2nc3c(cnn3-c3ccc(F)cc3F)c(=O)[nH]2)cc1
Activity (L6 [1]): 2.9%

CCOC(=O)COc1ccc(-c2nc3c(cnn3-c3ccc(F)cc3F)c(=O)[nH]2)cc1
Activity (L6 [1]): -1.6%

CCOC(=O)C(C)Oc1ccc(-c2nc3c(cnn3-c3ccc(OC)cc3)c(=O)[nH]2)cc1 (configuration not stated)
Activity (L6 [1]): 34.4%
fold change (FC) (L6 [2]): 1.34
Activity [3]: Active

CCOC(=O)CCCOc1ccc(-c2nc3c(cnn3-c3ccccc3)c(=O)[nH]2)cc1
Activity (L6 [1]): -8.3%

CCOC(=O)C(C)(C)Oc1ccc(-c2nc3c(cnn3-c3ccc(C)c(C)c3)c(=O)[nH]2)cc1
Activity (L6 [1]): 12.9%

CCOC(=O)C(C)(C)Oc1ccc(-c2nc3c(cnn3-c3ccccc3)c(=O)[nH]2)cc1
Activity (L6 [1]): 34.4%
fold change (FC) (L6 [2]): 1.34
Activity [3]: Active

CCOC(=O)COc1ccc(-c2nc3c(cnn3-c3ccc(F)cc3)c(=O)[nH]2)cc1
Activity (L6 [1]): 23.7%

CCOC(=O)C(C)Oc1ccc(-c2nc3c(cnn3-c3ccc(F)cc3)c(=O)n2C)cc1 (configuration not stated)
Activity (L6 [1]): 2.9%

CCOC(=O)C(C)(C)Oc1ccc(-c2nc3c(cnn3-c3ccc(F)cc3)c(=O)[nH]2)cc1
Activity (L6 [1]): 0.6%

CCOC(=O)CCCOc1ccc(-c2nc3c(cnn3-c3ccc(C)c(C)c3)c(=O)[nH]2)cc1
Activity (L6 [1]): 54%
fold change (FC) (L6 [2]): 1.54
Activity [3]: Active

CCOC(=O)COc1ccc(-c2nc3c(cnn3-c3ccccc3)c(=O)[nH]2)cc1
Activity (L6 [1]): -8.6%

CCOC(=O)C(C)Oc1ccc(-c2nc3c(cnn3-c3ccc(F)cc3)c(=O)[nH]2)cc1 (configuration not stated)
Activity (L6 [1]): 0.6%

CCOC(=O)C(C)(C)Oc1ccc(-c2nc3c(cnn3-c3ccc(OC)cc3)c(=O)[nH]2)cc1
Activity (L6 [1]): 5%

CCOC(=O)C(C)Oc1ccc(-c2nc3c(cnn3-c3ccc(C)c(C)c3)c(=O)[nH]2)cc1 (configuration not stated)
Activity (L6 [1]): -17.2%

CCOC(=O)C(C)(C)Oc1ccc(-c2nc3c(cnn3-c3ccc(F)cc3F)c(=O)[nH]2)cc1
Activity (L6 [1]): -12.8%

CCOC(=O)COc1ccc(-c2nc3c(cnn3-c3ccc(C)c(C)c3)c(=O)[nH]2)cc1
Activity (L6 [1]): -16.8%

CN(C)C(=N)NC(=N)N [METFORMIN]
Activity (L6 [4]): 48%
fold change (FC) [5]: 1.45
fold change (FC) (L6 [6]): 1.48

CCOC(=O)CCCOc1ccc(-c2nc3c(cnn3-c3ccc(F)cc3)c(=O)[nH]2)cc1
Activity (L6 [1]): 6.4%

CCOC(=O)C(C)Oc1ccc(-c2nc3c(cnn3-c3ccccc3)c(=O)[nH]2)cc1 (configuration not stated)
Activity (L6 [1]): 34%
fold change (FC) (L6 [2]): 1.34
Activity [3]: Active

CCOC(=O)COc1ccc(-c2nc3c(cnn3-c3ccc(OC)cc3)c(=O)[nH]2)cc1
Activity (L6 [1]): 13.1%

CCOC(=O)CCCOc1ccc(-c2nc3c(cnn3-c3ccc(OC)cc3)c(=O)[nH]2)cc1
Activity (L6 [1]): 10.4%

From ChEMBL document CHEMBL4715886, “Microwave-assisted efficient synthesis of pyrazole-fibrate derivatives as stimulators of glucose uptake in skeletal muscle cells” (2021)
